Laboratory results: ChEMBL document CHEMBL2146456, “Identification and characterization of GABA(A) receptor modulatory diterpenes from Biota orientalis that decrease locomotor activity in mice” (J Nat Prod, 2011)
Activity calls are given as the source filed them. The rule behind the calls is not given here.

Assays:
Oocyte [1] = experiment: Allosteric modulation of gamma-aminobutyric acid receptor A alpha1beta2gamma2S expressed in Xenopus oocytes assessed as potentiation of GABA-mediated chloride current at 0.1 to 500 uM by voltage clamp analysis relative to control; assay type: cell-based
Procedure, shortened: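 Two-electrode voltage clamp on Xenopus oocytes injected with α1, β2, γ2S cRNA at a 1:1:10 ratio, recorded on days 1–5 at a holding potential of […]. Bath: 90 mM NaCl, 1 mM KCl, 1 mM MgCl2, 1 mM CaCl2, 5 mM HEPES pH 7.4. Compound was co-applied by fast perfusion with GABA EC5-10 (typically 3–10 μM). Potentiation was calculated as I(GABA+Comp)/IGABA − 1, and concentration-response curves were fitted by nonlinear regression.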

[2] = (§1) Allosteric modulation of gamma-aminobutyric acid receptor A alpha1beta2gamma2S expressed in Xenopus oocytes assessed as potentiation of GABA-mediated chloride current by voltage clamp analysis; assay type: cell-based; details: Oocyte
Procedure, shortened: (§2)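 Oocytes were injected with α1β2γ2S, α1β3γ2S, α2β2γ2S, α3β2γ2S or α5β2γ2S cRNAs at a 1:1:10 ratio. Two-electrode voltage clamp was run 1–5 days post-injection in HEPES-buffered saline at pH 7.4. Compounds in GABA EC5–10 (3–10 μM) were given by automated fast perfusion: screening at 10 and 100 μM (n = 2), otherwise concentration series. Potentiation = I(GABA+Comp)/IGABA − 1, with nonlinear regression fits.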

Oocyte [3] = experiment: Allosteric modulation of gamma-aminobutyric acid receptor A alpha1beta2gamma2S expressed in Xenopus oocytes assessed as potentiation of GABA-mediated chloride current at 100 uM by voltage clamp analysis relative to control; assay type: cell-based; procedure, shortened: as §2
Oocyte [4] = experiment: Allosteric modulation of gamma-aminobutyric acid receptor A alpha1beta2gamma2S expressed in Xenopus oocytes assessed as potentiation of GABA-mediated chloride current at 10 uM by voltage clamp analysis relative to control; assay type: cell-based; procedure, shortened: as §2
Oocyte [5] = experiment: Allosteric modulation of gamma-aminobutyric acid receptor A alpha3beta2gamma2S expressed in Xenopus oocytes assessed as potentiation of GABA-mediated chloride current at 0.1 to 500 uM by voltage clamp analysis relative to control; assay type: cell-based; procedure, shortened: as §2
Oocyte [6] = experiment: (§3) Allosteric modulation of gamma-aminobutyric acid receptor A alpha1beta1gamma2S expressed in Xenopus oocytes assessed as potentiation of GABA-mediated chloride current by voltage clamp analysis; assay type: cell-based
Procedure, shortened: (§4)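 α1β1γ2S cRNAs (3:1:10) injected into Xenopus oocytes and recorded 1–5 days later by two-microelectrode voltage clamp. Bath was 90 mM NaCl, 1 mM KCl, 1 mM MgCl2, 1 mM CaCl2, 5 mM HEPES, pH 7.4. Compound was co-applied by fast perfusion with GABA at EC5–10 (3–10 μM). Enhancement = I(GABA+Comp)/IGABA − 1. Concentration-response curves fitted by nonlinear regression.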

[7] = as §3; assay type: cell-based; details: Oocyte; procedure, shortened: as §4
Oocyte [8] = experiment: Agonist activity at gamma-aminobutyric acid receptor A alpha3beta2gamma2S expressed in Xenopus oocytes assessed as potentiation of GABA-mediated chloride current by voltage clamp analysis; assay type: functional, cell-based; procedure, shortened: as §2
Oocyte [9] = experiment: Agonist activity at gamma-aminobutyric acid receptor A alpha1beta3gamma2S expressed in Xenopus oocytes assessed as potentiation of GABA-mediated chloride current by voltage clamp analysis; assay type: functional, cell-based; procedure, shortened: as §2
Oocyte [10] = experiment: Allosteric modulation of gamma-aminobutyric acid receptor A alpha1beta1gamma2S expressed in Xenopus oocytes assessed as potentiation of GABA-mediated chloride current at 0.1 to 500 uM by voltage clamp analysis relative to control; assay type: cell-based; procedure, shortened: as §4
Mus musculus [11] = experiment: Anxiolytic activity in C57Bl/6N mouse assessed as ambulation distance at 3 mg/kg, ip measured after 30 mins by open field test ( Rvb = 31.8 +/- 1.7 m); assay type: functional; details: route intraperitoneal
Oocyte [12] = experiment: Allosteric modulation of gamma-aminobutyric acid receptor A alpha2beta2gamma2S expressed in Xenopus oocytes assessed as potentiation of GABA-mediated chloride current at 0.1 to 500 uM by voltage clamp analysis relative to control; assay type: cell-based; procedure, shortened: as §2
Oocyte [13] = experiment: Ratio of isopimaric acid EC50 to compound EC50 for gamma-aminobutyric acid receptor A alpha1beta1gamma2S expressed in Xenopus oocytes assessed as potentiation of GABA-mediated chloride current by voltage clamp analysis; assay type: cell-based
Oocyte [14] = experiment: Ratio of isopimaric acid EC50 to compound EC50 for gamma-aminobutyric acid receptor A alpha2beta2gamma2S expressed in Xenopus oocytes assessed as potentiation of GABA-mediated chloride current by voltage clamp analysis; assay type: cell-based
Oocyte [15] = experiment: Ratio of isopimaric acid EC50 to compound EC50 for gamma-aminobutyric acid receptor A alpha5beta2gamma2S expressed in Xenopus oocytes assessed as potentiation of GABA-mediated chloride current by voltage clamp analysis; assay type: cell-based
Oocyte [16] = experiment: Ratio of isopimaric acid Imax to compound Imax for gamma-aminobutyric acid receptor A alpha1beta3gamma2S expressed in Xenopus oocytes assessed as potentiation of GABA-mediated chloride current at 0.1 to 500 uM by voltage clamp analysis; assay type: cell-based
Oocyte [17] = experiment: (§5) Allosteric modulation of gamma-aminobutyric acid receptor A alpha2beta2gamma2S expressed in Xenopus oocytes assessed as potentiation of GABA-mediated chloride current by voltage clamp analysis; assay type: cell-based; procedure, shortened: as §2
[18] = as §5; assay type: cell-based; details: Oocyte; procedure, shortened: as §2
Oocyte [19] = experiment: Agonist activity at gamma-aminobutyric acid receptor A alpha2beta2gamma2S expressed in Xenopus oocytes assessed as potentiation of GABA-mediated chloride current by voltage clamp analysis; assay type: functional, cell-based; procedure, shortened: as §2
[20] = target: T1, GABA-A receptor; GABA-A site (alpha1/beta2 interface) (Homo sapiens) (UniProt P14867+P47870); experiment: Allosteric modulation of gamma-aminobutyric acid receptor A alpha1beta2 expressed in Xenopus oocytes assessed as potentiation of GABA-mediated chloride current at 100 uM by voltage clamp analysis; assay type: cell-based; details: Oocyte
Oocyte [21] = experiment: Ratio of isopimaric acid EC50 to compound EC50 for gamma-aminobutyric acid receptor A alpha3beta2gamma2S expressed in Xenopus oocytes assessed as potentiation of GABA-mediated chloride current by voltage clamp analysis; assay type: cell-based
Oocyte [22] = experiment: Agonist activity at gamma-aminobutyric acid receptor A alpha1beta2gamma2S expressed in Xenopus oocytes assessed as potentiation of GABA-mediated chloride current by voltage clamp analysis; assay type: functional, cell-based; procedure, shortened: as §2
Oocyte [23] = experiment: Ratio of isopimaric acid Imax to compound Imax for gamma-aminobutyric acid receptor A alpha1beta2gamma2S expressed in Xenopus oocytes assessed as potentiation of GABA-mediated chloride current at 0.1 to 500 uM by voltage clamp analysis; assay type: cell-based
Oocyte [24] = experiment: Allosteric modulation of gamma-aminobutyric acid receptor A alpha5beta2gamma2S expressed in Xenopus oocytes assessed as potentiation of GABA-mediated chloride current at 0.1 to 500 uM by voltage clamp analysis relative to control; assay type: cell-based; procedure, shortened: as §2
Oocyte [25] = experiment: (§6) Allosteric modulation of gamma-aminobutyric acid receptor A alpha5beta2gamma2S expressed in Xenopus oocytes assessed as potentiation of GABA-mediated chloride current by voltage clamp analysis relative to control; assay type: cell-based; procedure, shortened: as §2
[26] = as §6; assay type: cell-based; details: Oocyte; procedure, shortened: as §2
Oocyte [27] = experiment: Ratio of isopimaric acid Imax to compound Imax for gamma-aminobutyric acid receptor A alpha5beta2gamma2S expressed in Xenopus oocytes assessed as potentiation of GABA-mediated chloride current at 0.1 to 500 uM by voltage clamp analysis; assay type: cell-based
Oocyte [28] = experiment: Ratio of isopimaric acid Imax to compound Imax for gamma-aminobutyric acid receptor A alpha3beta2gamma2S expressed in Xenopus oocytes assessed as potentiation of GABA-mediated chloride current at 0.1 to 500 uM by voltage clamp analysis; assay type: cell-based
Oocyte [29] = experiment: Ratio of isopimaric acid Imax to compound Imax for gamma-aminobutyric acid receptor A alpha1beta1gamma2S expressed in Xenopus oocytes assessed as potentiation of GABA-mediated chloride current at 0.1 to 500 uM by voltage clamp analysis; assay type: cell-based
Oocyte [30] = experiment: Ratio of isopimaric acid EC50 to compound EC50 for gamma-aminobutyric acid receptor A alpha1beta2gamma2S expressed in Xenopus oocytes assessed as potentiation of GABA-mediated chloride current by voltage clamp analysis; assay type: cell-based
Oocyte [31] = experiment: Ratio of isopimaric acid Imax to compound Imax for gamma-aminobutyric acid receptor A alpha2beta2gamma2S expressed in Xenopus oocytes assessed as potentiation of GABA-mediated chloride current at 0.1 to 500 uM by voltage clamp analysis; assay type: cell-based
Oocyte [32] = experiment: Ratio of isopimaric acid EC50 to compound EC50 for gamma-aminobutyric acid receptor A alpha1beta3gamma2S expressed in Xenopus oocytes assessed as potentiation of GABA-mediated chloride current by voltage clamp analysis; assay type: cell-based
Oocyte [33] = experiment: Agonist activity at gamma-aminobutyric acid receptor A alpha5beta2gamma2S expressed in Xenopus oocytes assessed as potentiation of GABA-mediated chloride current by voltage clamp analysis; assay type: functional, cell-based; procedure, shortened: as §2
Oocyte [34] = experiment: as §1; assay type: cell-based; procedure, shortened: as §2
[35] = target: T1, GABA-A receptor; GABA-A site (alpha1/beta2 interface) (Homo sapiens); experiment: Allosteric modulation of gamma-aminobutyric acid receptor A alpha1beta2 expressed in Xenopus oocytes assessed as potentiation of GABA-mediated chloride current at 30 uM by voltage clamp analysis; assay type: cell-based; details: Oocyte
Oocyte [36] = experiment: Allosteric modulation of gamma-aminobutyric acid receptor A alpha1beta3gamma2S expressed in Xenopus oocytes assessed as potentiation of GABA-mediated chloride current at 0.1 to 500 uM by voltage clamp analysis relative to control; assay type: cell-based; procedure, shortened: as §2
Mus musculus [37] = experiment: Anxiolytic activity in C57Bl/6N mouse assessed as ambulation distance at 30 mg/kg, ip measured after 30 mins by open field test ( Rvb = 31.8 +/- 1.7 m); assay type: functional; details: route intraperitoneal
Oocyte [38] = experiment: Agonist activity at gamma-aminobutyric acid receptor A alpha1beta1gamma2S expressed in Xenopus oocytes assessed as potentiation of GABA-mediated chloride current at 300 uM by voltage clamp analysis; assay type: functional, cell-based; procedure, shortened: as §4
Oocyte [39] = experiment: (§7) Allosteric modulation of gamma-aminobutyric acid receptor A alpha3beta2gamma2S expressed in Xenopus oocytes assessed as potentiation of GABA-mediated chloride current by voltage clamp analysis; assay type: cell-based; procedure, shortened: as §2
[40] = as §7; assay type: cell-based; details: Oocyte; procedure, shortened: as §2
Oocyte [41] = experiment: Allosteric modulation of gamma-aminobutyric acid receptor A alpha1beta2gamma2S expressed in Xenopus oocytes assessed as potentiation of GABA-mediated chloride current at 100 uM by voltage clamp analysis; assay type: cell-based; procedure, shortened: as §2
Oocyte [42] = experiment: Allosteric modulation of gamma-aminobutyric acid receptor A alpha1beta2gamma2S expressed in Xenopus oocytes assessed as potentiation of GABA-mediated chloride current at 30 uM by voltage clamp analysis; assay type: cell-based; procedure, shortened: as §2
Oocyte [43] = experiment: (§8) Allosteric modulation of gamma-aminobutyric acid receptor A alpha1beta3gamma2S expressed in Xenopus oocytes assessed as potentiation of GABA-mediated chloride current by voltage clamp analysis; assay type: cell-based; procedure, shortened: as §2
[44] = as §8; assay type: cell-based; details: Oocyte; procedure, shortened: as §2

Cc1ncc2n1-c1ccc(Cl)cc1C(c1ccccc1F)=NC2 [MIDAZOLAM]
Imax (Oocyte [1]): 342%
EC50 [2]: 0.143 µM

C=C[C@]1(C)C=C2CC[C@H]3[C@](C)(CO)[C@@H](O)CC[C@]3(C)[C@H]2CC1
Imax (Oocyte [3]): 7.7%
Imax (Oocyte [4]): 13.8%

C=C[C@]1(C)C=C2CC[C@@H]3[C@](C)(CCC[C@@]3(C)C(=O)O)[C@H]2CC1 [SANDARACOPIMARIC ACID]
Imax (Oocyte [5]): 1100%
Activity (Oocyte [6]): Dose-dependent effect
EC50 [7]: 48.1 µM
Activity (Oocyte [8]): inactive
Activity (Oocyte [9]): inactive
Imax (Oocyte [10]): 502%
Activity (Mus musculus [11]): 25.1 m
Imax (Oocyte [12]): 1090%
Ratio EC50 (Oocyte [13]): 6.02
Ratio EC50 (Oocyte [14]): 11.7
Ratio EC50 (Oocyte [15]): 7.79
Ratio (Oocyte [16]): 0.92
Activity (Oocyte [17]): Dose-dependent effect
EC50 [18]: 31.2 µM
Activity (Oocyte [19]): inactive
Activity [20]: Active
Ratio EC50 (Oocyte [21]): 12.8
Activity (Oocyte [22]): inactive
Ratio (Oocyte [23]): 0.5
Imax (Oocyte [24]): 513%
Activity (Oocyte [25]): Dose-dependent effect
EC50 [26]: 40.7 µM
Ratio (Oocyte [27]): 0.92
Ratio (Oocyte [28]): 0.98
Ratio (Oocyte [29]): 1.43
Ratio EC50 (Oocyte [30]): 4.25
Ratio (Oocyte [31]): 0.94
Imax (Oocyte [1]): 856%
Ratio EC50 (Oocyte [32]): 10.3
Activity (Oocyte [33]): inactive
Activity (Oocyte [34]): Dose-dependent effect
EC50 [2]: 33.3 µM
Activity [35]: Active
Imax (Oocyte [36]): 520%
Activity (Mus musculus [37]): 22.3 m
Activity (Oocyte [38]): inactive
Activity (Oocyte [39]): Dose-dependent effect
EC50 [40]: 56.6 µM
Activity (Oocyte [41]): Active
Activity (Oocyte [42]): Active
Activity (Oocyte [43]): Dose-dependent effect
EC50 [44]: 24.9 µM

C=C1CC[C@@H]2[C@](C)(CCC[C@]2(C)C(=O)OC)[C@H]1CCC1=CCOC1=O
Imax (Oocyte [3]): -13.1%
Imax (Oocyte [4]): -13.4%
